Laboratory results as given in ChEMBL document CHEMBL1126600, “A trans-platinum complex showing higher antitumor activity than the cis congeners” (J Med Chem, 1993).

Legend:
Format in all cases: functional, cell-based
Details in all cases: Mus musculus
P388 [1] = assay: Effect was evaluated by implanting P388/DDP leukemia cells into B6D2F1 mice and treated for 1-7 days at 2 umol/ Kg dose
Procedure, shortened: (§1)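 P388 or P388/DDP leukemia cells (10^6/mouse) implanted ip into B6D2F1 mice on day 0; 6 animals/group, 8 untreated controls. Complexes dissolved in water just before use, given ip. Read-out %T/C = median survival time ×100 of treated vs untreated; >125% taken as significant. P388/DDP subline raised in vivo by serial passage with single ip cis-DDP (20 µmol/kg) 2 days after implantation.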

P388 [2] = assay: Effect was evaluated by implanting P388/DDP leukemia cells into B6D2F1 mice and treated for 1 day at 193 umol/ Kg dose; procedure, shortened: as §1
P388 [3] = assay: Inhibitory effect was evaluated on the growth of P388 cells
Procedure, shortened: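 P388 cells (10^5 cells/mL, exponential growth) exposed to the platinum complexes at increasing concentrations for 1 h at 37 °C, drug removed, then grown 48 h more; cell number and viability counted by trypan blue exclusion. ID50 = 50% growth-inhibitory concentration; five experiments, each in triplicate, mean ± standard deviation.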

P388 [4] = assay: Effect was evaluated by implanting P388 cells into B6D2F1 mice and treated for 1 day at 26 umol/ Kg dose; procedure, shortened: as §1
P388 [5] = assay: Effect was evaluated by implanting P388 cells into B6D2F1 mice and treated for 1-7 days at 2 umol/ Kg dose; procedure, shortened: as §1
P388 [6] = assay: Effect was evaluated by implanting P388 cells into B6D2F1 mice and treated for 1 day at 193 umol/ Kg dose; procedure, shortened: as §1

Row | Sequence | T/C (P388 [1]) [%] | T/C (P388 [2]) [%] | ID50 (P388 [3]) [µM] | T/C (P388 [4]) [%] | T/C (P388 [5]) [%] | T/C (P388 [6]) [%]
1 | CISPLATIN | 90 | 95 | 2.05 | 202 | 203 | 
2 | TRANSPLATIN |  | 107 | 85 |  |  | 105
